Experimental data gathered from unrelated publications.
Target: Serine/threonine-protein kinase 3 (STK3, Homo sapiens, UniProt Q13188)
Sequence (Q13188 1-491, as in one of the studies): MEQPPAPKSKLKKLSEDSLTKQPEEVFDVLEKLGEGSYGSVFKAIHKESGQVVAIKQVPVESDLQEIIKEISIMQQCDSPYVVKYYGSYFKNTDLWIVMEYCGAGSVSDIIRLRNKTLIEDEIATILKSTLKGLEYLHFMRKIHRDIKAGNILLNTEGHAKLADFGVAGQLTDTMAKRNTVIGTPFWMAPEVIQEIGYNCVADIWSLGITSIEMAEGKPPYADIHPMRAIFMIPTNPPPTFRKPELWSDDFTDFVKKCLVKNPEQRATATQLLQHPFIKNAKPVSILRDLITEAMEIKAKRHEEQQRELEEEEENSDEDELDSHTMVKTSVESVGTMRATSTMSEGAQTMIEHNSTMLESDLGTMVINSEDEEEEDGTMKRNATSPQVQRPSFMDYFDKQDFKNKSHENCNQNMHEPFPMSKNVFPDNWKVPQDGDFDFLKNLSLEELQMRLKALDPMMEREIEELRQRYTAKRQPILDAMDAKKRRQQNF

SMILES | assay | test system | setting | measurement | value
FC(F)(F)Oc1cccc(-c2cnc3ccc(-c4ccncc4)nn23)c1 | enzyme activity, inhibitor, radiometric |  | 1 µM | activity vs control | 75%
Cc1cc(NC(=O)c2cccc3cc(-c4cccc5[nH]nc(N)c45)ccc23)ccc1F | enzyme activity, inhibitor |  | 0.1 µM | activity vs control | 98%
CCN1CCN(Cc2ccc(NC(=O)c3ccc(C)c(Oc4ccnc5[nH]ccc45)c3)cc2C(F)(F)F)CC1 | target engagement in cells, inhibitor, chemoproteomics | Huh-7 | 1 µM | inhibition | -58.9%
CS(=O)(=O)CCNCc1ccc(-c2ccc3ncnc(Nc4ccc(OCc5cccc(F)c5)c(Cl)c4)c3c2)o1 | cell-free assay |  | 0.5 µM | remaining signal | 93.7%
CNCc1ccc(-c2cc(-c3nc(-c4ccc(S(=O)(=O)C(C)C)cc4)cnc3N)on2)cc1 | enzyme activity, inhibitor |  | 2 µM | inhibition | 43%
O=C(Nc1cnn(-c2csc(C(=O)NC3COC3)c2)c1)Nc1c(F)cccc1Cl | enzyme activity, inhibitor |  | 5 µM | remaining activity | 93.2%
CC1=C(C#N)C(c2ccc3c(c2)c(NC(=O)c2ccccc2C)nn3C)C(C#N)=C(C)N1 | cell-free assay, competition with immobilised ligand |  | 1 µM | remaining binding | 100%
Cc1ccc(NC(=O)c2ccc(C)c(C(F)(F)F)c2)cc1C#Cc1nn(C2CCC(O)CC2)c2ncnc(N)c12 (stereo not shown) | cell-free assay |  | 10 µM | remaining signal | 63%
O=C1Nc2ccc(Cl)cc2C1=Cc1cc(Cl)c(O)c(Cl)c1 | cell-free assay |  | 0.5 µM | remaining signal | 31.6%
CC(C)(C)c1nc(-c2cccc(NS(=O)(=O)c3c(F)cccc3F)c2F)c(-c2ccnc(N)n2)s1 | enzyme activity, inhibitor, radiometric |  | 1 µM | remaining activity | 94%
O=C1NC(=O)c2cc(Nc3ccc(F)cc3)c(Nc3ccc(F)cc3)cc21 | cell-free assay |  | 0.5 µM | remaining signal | 90.7%
CNC(=O)c1cc(Oc2ccc(NC(=O)Nc3ccc(Cl)c(C(F)(F)F)c3)cc2)ccn1 | cell-free assay, inhibitor |  | 10 µM | inhibition | -8%
Cc1sc(C(=O)NC2COC2)cc1-n1cc(NC(=O)Nc2c(F)cccc2Cl)cn1 | enzyme activity, inhibitor |  | 10 µM | remaining activity | 93.9%
Cn1c2c(c3ccc(Cl)c(Cl)c31)C(C#N)C1(CCCC1)NC2=O (stereo not shown) | thermal stability, DSF |  | 10 µM | ΔTm | 0.4 °C
N#CC1(c2ccccn2)CCN(Cc2cc(C(=O)N3CCCC3)c(=O)n3ccccc23)CC1 | cell-free assay, competition with immobilised ligand |  | 1 µM | remaining binding | 92%
COc1cc(Nc2cnc(C#N)c(O[C@H](C)CN(C)C)n2)ncc1-c1cnn(C)c1 | enzyme activity, inhibitor, radiometric |  | 1 µM | remaining activity | 67%
NS(=O)(=O)c1cc(NC(=O)C2(c3ccccc3Cl)CC2)ccc1Oc1cccc(Cl)c1 | cell-free assay, competition with immobilised ligand |  | 1 µM | remaining binding | 94%
Cn1c2c(Cl)c(Cl)ccc2c2cc(N)[nH]c(=O)c21 | thermal stability, DSF |  | 10 µM | ΔTm | 2.2 °C
Cc1cnc(NC2CCOCC2)nc1-n1cnc(C(=O)NC(CN)c2cc(F)cc(Cl)c2)c1 (stereo not shown) | enzyme activity, inhibitor, radiometric |  | 1 µM | remaining activity | 108%

SMILES | assay | test system | setting | measurement | value
CC/C(=N\NC(=O)NCc1cccc(O)c1)c1ccc(O)c(C)c1O | enzyme activity, inhibitor |  | 0.1 µM | inhibition | -0.5%
CC(C)(O)[C@H]1CC[C@H](Nc2ccc3ncc(-c4cccc(C(F)(F)F)c4)n3n2)CC1 | enzyme activity, inhibitor |  | 1 µM | remaining activity | 73.9%
CN1CCC2(CC1)NC(=O)c1c(c3ccc(Cl)c(Cl)c3n1C)C2C#N (racemic) | thermal stability, DSF |  | 10 µM | ΔTm | -0.2 °C
Cc1c(NC(=O)c2cc(C(N)=O)nc3cc(F)ccc23)c(C(F)(F)F)nn1Cc1ccc(C(C)(C)C)cc1 | cell-free assay, competition with immobilised ligand |  | 1 µM | remaining binding | 90%
Nc1nc(NC2CCCCC2)sc1C(=O)c1ccccc1 | enzyme activity, inhibitor |  | 10 µM | remaining activity | 97%
Cc1ccc(Nc2nccc(N(C)c3ccc4c(C)n(C)nc4c3)n2)cc1S(N)(=O)=O | cell-free assay, inhibitor |  | 0.3 µM | inhibition | 1%
Nc1ncnc2occ(-c3ccc(NC(=O)Nc4cc(C(F)(F)F)ccc4F)cc3)c12 | cell-free assay, inhibitor |  | 20 µM | remaining signal | 6.6%
FC(F)c1nc2ccccc2n1-c1nc(N2CCOCC2)nc(N2CCOCC2)n1 | enzyme activity, inhibitor |  | 10 µM | remaining activity | 92%
Cn1c2c(c3ccccc31)C(C#N)C(C)(C)NC2=O (stereo not shown) | thermal stability, DSF |  | 10 µM | ΔTm | -0.5 °C
CO[C@@H](C)c1c(Nc2ccc([C@H](N(C)C(=O)C3CCS(=O)(=O)CC3)C(F)(F)F)cc2)cnc2cc(Cl)nn12 | cell-free assay, competition with immobilised ligand |  | 1 µM | remaining binding | 92%
Cn1c2c(c3ccc(Cl)c(Cl)c31)C(C#N)C(C)(C)NC2=O (stereo not shown) | thermal stability, DSF |  | 10 µM | ΔTm | 0.4 °C
Cc1ccc(NC(=O)c2ccc(CN3CCN(C)CC3)cc2)cc1Nc1nc(-c2cccnc2)cs1 | cell-free assay |  | 0.5 µM | remaining signal | 94.4%
COc1ccc2cc(OCC3(C(=O)O)CN(C(=O)c4ccc(F)cc4)C3)ccc2c1 | cell-free assay, competition with immobilised ligand |  | 1 µM | remaining binding | 100%
COc1cc2ncnc(Nc3ccc(Oc4ccccc4)cc3C)c2cc1OC | enzyme activity, inhibitor |  | 1 µM | inhibition | -4%
O=C(Nc1cccnn1)N1CCC(=Cc2cccc(Oc3ccc(C(F)(F)F)cn3)c2)CC1 | cell-free assay, competition with immobilised ligand |  | 1 µM | remaining binding | 100%
CCCOc1ccc(OC)c(F)c1C(=O)c1ccc(C(=O)N[C@@H]2CNC[C@H]2NC(=O)c2ccc3[nH]ncc3c2)cc1 | enzyme activity, inhibitor |  | 10 µM | remaining activity | 85%
Cn1nc(C(F)(F)F)cc1-c1cnc(N2CCc3cc(S(=O)(=O)Nc4c(F)cc(Cl)cc4F)cc(N4CCCC4=O)c32)nc1 | cell-free assay, competition with immobilised ligand |  | 1 µM | remaining binding | 90%
CNc1cccc2cc(C(=O)Nc3ccc(C(=O)O)cc3)c(=O)[nH]c12 | enzyme activity, inhibitor |  | 10 µM | inhibition | 4.2%
